Mdm2 ligase inh: MDM2-luciferase reporter signal enhancers, primary screen, MDM2 E3 ligase inhibitor project, cell-based, luminescence, 1536-well; cell-based MDM2 ubiquitination luciferase reporter, 2 h; 0 = plate control, 100 = twice control, blank-subtracted; actives 0.11% (n = 210,000); E3 ubiquitin-protein ligase Mdm2 (Homo sapiens), Q00987; signal enhancement, % at 5 µM;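 active means signal enhancement of 30% or more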;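 further: luminescence tracks abundance of the self-degrading MDM2-luciferase fusion protein; higher signal means inhibition of MDM2 E3 ligase activity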
Target sequence (Q00987 whole entry, looked up, the tested form may be a part): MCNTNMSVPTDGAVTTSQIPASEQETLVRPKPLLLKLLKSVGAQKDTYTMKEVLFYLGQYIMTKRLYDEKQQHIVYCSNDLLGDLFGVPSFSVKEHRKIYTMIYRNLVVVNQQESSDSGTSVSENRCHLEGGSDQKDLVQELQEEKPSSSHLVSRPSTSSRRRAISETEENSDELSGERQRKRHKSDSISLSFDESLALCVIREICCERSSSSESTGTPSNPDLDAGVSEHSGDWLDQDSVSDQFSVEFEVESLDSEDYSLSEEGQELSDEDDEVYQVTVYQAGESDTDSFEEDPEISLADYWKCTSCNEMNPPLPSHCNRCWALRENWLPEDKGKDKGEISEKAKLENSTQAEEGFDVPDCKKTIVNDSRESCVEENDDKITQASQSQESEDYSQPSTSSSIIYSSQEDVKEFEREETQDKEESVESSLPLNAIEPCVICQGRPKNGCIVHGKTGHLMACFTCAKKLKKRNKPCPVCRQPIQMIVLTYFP
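Test system: stable mammalian line carrying autodegrading MDM2–luciferase fusion reporter; quantity: 2000 cells in each well; times: 4 h cell settling then 2 h compound exposure, 37 °C; detection: luminescence with SteadyLite reagent, 15 min at room temperature; evaluation: percent signal gain over controls, blank-subtracted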
S1P4 ag: S1P4 receptor agonists, primary screen, cell-based. AID 1509, 2009. activation, % at 4.98 µM. actives 0.35% (n = 220,000). S1P4-expressing cell line, agonist reporter assay. Sphingosine 1-phosphate receptor 4 (Homo sapiens), O95977; in the data active means activation above about 11%
S1P3 antag: S1P3 receptor antagonists, primary screen, cell-based; Sphingosine 1-phosphate receptor 3 (Homo sapiens), Q99500; CHO S1P3 NFAT-BLA reporter, FRET fluorescence, antagonist mode; inhibition, % at 4.98 µM; actives 0.27% (n = 170,000);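 active means inhibition above the plate cutoff, the mean inhibition of test wells on that plate plus 3 SD, cut at about 28% in these data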;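 further: cells challenged with S1P at its EC80 of 0.8 µM; blue over green emission ratio from cleaved BLA substrate after 4 h stimulation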
Lmaj promast: Leishmania major promastigote growth inhibition, primary screen; Leishmania major promastigotes, resazurin fluorescence viability; inhibition, % at 10 µM; actives 9% (n = 200,000); in the data active means inhibition above about 50%;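 further: promastigotes grown with compound for 44 hours at 28 °C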
S1P4 antag: S1P4 receptor antagonists, primary screen, cell-based. Sphingosine 1-phosphate receptor 4 (Homo sapiens), O95977. S1P4-expressing cells, antagonist mode, reporter read-out. inhibition, % at 4.98 µM. actives 0.26% (n = 220,000). AID 1510, 2009; in the data active means inhibition above about 29%
A number is an active result; 0 = inactive; - = no result shown. This excerpt belongs to a sample that is enriched for hits.

SMILES | Mdm2 ligase inh | S1P4 ag | S1P3 antag | Lmaj promast | S1P4 antag
Cc1ccc(C(=O)NCCSc2ccc(Cl)cc2)cc1S(=O)(=O)Nc1ccccc1 | 0 | 0 | - | 97 | 0
O=C(NNc1ccccc1)C(=O)N1CCCCC1 | 0 | 0 | 0 | 67 | 0
O=C(NCCCN1CCCC1)C1CCN(C(=O)c2cc3sccc3n2Cc2ccc(F)cc2)CC1 | 0 | 0 | 0 | 93.4 | 0
CCC(=O)OCCNc1cc(Sc2nccn2C)c2nonc2c1[N+](=O)[O-] | 0 | 0 | 0 | 84.5 | 0
COc1ccc(C2CC(C)(c3ccc(OC)cc3OC)Nc3ccccc3N2)c(OC)c1 (stereo unspecified) | 0 | 0 | 0 | 62.4 | 0
COc1cc(C(=O)OCC(=O)c2c[nH]c3ccccc23)ccc1OCC(=O)N1CCOCC1 | 0 | 0 | 0 | 0 | 0
CC(NC(=S)NCCCN1CCOCC1)C1CC2CCC1C2 (stereo unspecified) | 0 | 0 | 0 | 87.0 | 0
COc1ccc(C2(CNC(=O)c3cc([N+](=O)[O-])cc([N+](=O)[O-])c3)CCCC2)cc1OC | 0 | 0 | 0 | 100 | 0
Cc1ccccc1NC(=O)N1CCN(C/C=C/c2ccccc2)CC1 | 0 | 0 | 0 | 0 | 0
Cc1ccccc1N1C(=O)CN(Cc2sccc2C)C1=S | 0 | 0 | 0 | 92.8 | 0
CC(C)CCn1cnc2c(oc3nc4c(cc32)CCCC4)c1=O | 0 | 0 | 0 | - | 0
Cc1cc(C)nc(SCc2ccc(C(=O)N/N=C/c3cccc(O)c3O)cc2)n1 | 0 | 0 | 0 | 98 | 0
CCNc1ccc(C2(O)C(=O)c3ccccc3C2=O)cc1 | 0 | 0 | 0 | 0 | 0
CC1CC(C)CN(CCCOc2ccccc2[N+](=O)[O-])C1 (stereo unspecified) | 0 | 0 | 0 | 81.0 | 0
CC(C)C(=O)N1CCN(c2ccccc2NC(=O)c2cc([N+](=O)[O-])ccc2N2CCOCC2)CC1 | - | 0 | 0 | 0 | 0
CN1CCN(c2ncnc3c2cnn3-c2ccc(Cl)cc2)CC1 | 0 | 0 | 0 | 88.2 | 0
COC(=O)C(O)(NC(=O)c1ccncc1)C(F)(F)F (stereo unspecified) | - | 0 | 0 | - | 0
CCOCCOC(=O)c1ccc(-n2cncn2)nc1 | 0 | 0 | - | 0 | 0
Cc1ccc(C(=O)Cn2c(C(=O)/C=C/c3ccccc3)nc3ccccc32)cc1 | 0 | 0 | - | 0 | 0
CCN1CCn2c3c(c4cc(Cl)ccc42)CCCC31 (stereo unspecified) | 0 | 0 | 0 | 54.4 | 0
Cc1ccc(S(=O)(=O)N2CCCC(C(=O)NCCCN3CCCCC3C)C2)cc1 (stereo unspecified) | 0 | 0 | 0 | 0 | 0
O=C(N/N=C/c1cc(Br)c(Br)s1)c1ccncc1 | 0 | 0 | 0 | 98 | 0
CN=C1SC(CC(=O)Nc2c(C)cccc2C)C(=O)N1/N=C/c1cccs1 (stereo unspecified) | 0 | 0 | 0 | 55 | 0
O=C(CC(Nc1ccccc1Cl)C(=O)O)c1ccccc1 (stereo unspecified) | 0 | 0 | 0 | 0 | 0
Cc1cc(S(=O)(=O)N(Cc2ccccc2F)C2CC2)ccc1-n1cnnn1 | 0 | 0 | 0 | 100 | 0
SMILES | Mdm2 ligase inh | S1P4 ag | S1P3 antag | Lmaj promast | S1P4 antag
CC1CCCCN1S(=O)(=O)c1ccc(S(=O)(=O)N(Cc2ccccc2)Cc2ccco2)cc1 (stereo unspecified) | 0 | 0 | - | 69 | 0
COC(=O)c1cc(=O)n(Cc2ccco2)c(=Nc2ccc(F)cc2)s1 | 0 | 0 | 0 | 95.6 | 0
CCCCCC(=O)Nc1nc(C)c(-c2csc(Nc3ccccc3OC)n2)s1 | 0 | 0 | - | 73 | 0
CC(=O)NCC1=C(NC(C)=O)C2CC1C(C)(C)C2C (stereo unspecified) | 0 | 0 | 0 | 0 | 0
Cc1ccccc1NC(=O)Cc1nnc(N)s1 | 0 | 0 | 0 | - | 0
COc1ccccc1NC(=O)Cn1c(CCC(=O)O)ccc1-c1ccc(C)cc1 | 0 | 0 | 0 | 0 | 0
COc1ccccc1N(CC(O)CN1C(=O)NC(C)(C)C1=O)S(=O)(=O)c1ccc(C)cc1 (stereo unspecified) | 0 | 0 | 0 | 0 | 0
O=S(=O)(c1ccccc1)N1CCN(Cc2ccccc2C(F)(F)F)CC1 | 0 | 0 | 0 | 92.0 | 0
CCc1cc(SC#N)cc(CC)c1NC(=O)CCl | 0 | 0 | 0 | 0 | 0
Cc1cccc2c(=O)c(Br)c(C)n(Cc3ccccc3)c12 | 0 | 0 | 0 | 0 | 0
